In ChEMBL document CHEMBL1141617, “Synthesis and evaluation of antitumoral activity of ester and amide derivatives of 2-arylamino-6-trifluoromethyl-3-pyridinecarboxylic acids” (2008):

Columns and labels:
Assay type in all cases: functional
[1] = tested on: IGROV-1; assay: Growth inhibition of human IGROV1 cells
Summary of the method: (§1)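 NCI 60 human tumour cell line panel grown in RPMI1640 with 5% fetal calf serum and 2 mM L-glutamine. Cells seeded at a density set by each line's growth characteristics and preincubated 24 h. Compounds added in DMSO at 10^-4 to 10^-8 M (five 10-fold dilutions) and left 48 h continuously. Growth read by sulforhodamine B protein stain. GI50 is the molar concentration giving 50% net growth inhibition.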

[2] = tested on: SNB-75; assay: Growth inhibition of human SNB75 cells; summary of the method: as §1
[3] = tested on: HOP-92; assay: Growth inhibition of human HOP92 cells; conditions: for TGI: read-out: Log TGI (converted); summary of the method: as §1
[4] = tested on: OVCAR-3; assay: Growth inhibition of human OVCAR-3 cells; summary of the method: as §1
[5] = tested on: LOX IMVI; assay: Growth inhibition of human LOXIMVI cells; summary of the method: as §1
[6] = tested on: SK-MEL-5; assay: Growth inhibition of human SK-MEL5 cells; summary of the method: as §1
[7] = tested on: HL-60; assay: Growth inhibition of human HL60 cells; conditions: for TGI: read-out: Log TGI (converted); summary of the method: as §1
[8] = tested on: SR; assay: Growth inhibition of human SR cells; conditions: for TGI: read-out: Log TGI (converted); summary of the method: as §1
[9] = tested on: EKVX; assay: Growth inhibition of human EKVX cells; summary of the method: as §1
[10] = tested on: COLO 205; assay: Growth inhibition of human COLO205 cells; summary of the method: as §1
[11] = tested on: HCT-15; assay: Growth inhibition of human HCT15 cells; summary of the method: as §1
[12] = tested on: KM12; assay: Growth inhibition of human KM12 cells; summary of the method: as §1
[13] = tested on: U-251; assay: Growth inhibition of human U251 cells; summary of the method: as §1
[14] = tested on: Malme-3M; assay: Growth inhibition of human MALME3M cells; summary of the method: as §1
[15] = tested on: SK-OV-3; assay: Growth inhibition of human SKOV3 cells; summary of the method: as §1
[16] = tested on: A498; assay: Growth inhibition of human A498 cells; summary of the method: as §1
[17] = tested on: ACHN; assay: Growth inhibition of human ACHN cells; summary of the method: as §1
[18] = tested on: MDA-MB-231; assay: Growth inhibition of human MDA-MB-231 cells; conditions: for TGI: read-out: Log TGI (converted); summary of the method: as §1
[19] = tested on: MCF7; assay: Growth inhibition of human MCF7 cells; summary of the method: as §1
[20] = tested on: K562; assay: Growth inhibition of human K562 cells; summary of the method: as §1
[21] = tested on: MOLT-4; assay: Growth inhibition of human MOLT4 cells; summary of the method: as §1
[22] = tested on: RPMI-8226; assay: Growth inhibition of human RPMI8226 cells; summary of the method: as §1
[23] = tested on: SF-295; assay: Growth inhibition of human SF295 cells; summary of the method: as §1
[24] = tested on: CAKI-1; assay: Growth inhibition of human CAKI1 cells; summary of the method: as §1
[25] = tested on: UO-31; assay: Growth inhibition of human UO31 cells; summary of the method: as §1

## Cc1cc(Cl)ccc1Nc1nc(C(F)(F)F)ccc1C(=O)N1CCN(c2cccc(Cl)c2)CC1
[1]
  GI50: 1.78 µM
[2]
  GI50: 1.12 µM

## Cc1ccc(Cl)cc1Nc1nc(C(F)(F)F)ccc1C(=O)Oc1ccc(Cl)cc1
[3]
  GI50: 1.91 µM
[4]
  GI50: 2.57 µM
[4]; read-out: Log TGI (converted)
  TGI: 8.91 µM

## Cc1cc(Cl)ccc1Nc1nc(C(F)(F)F)ccc1C(=O)Nc1cccc(C(F)(F)F)c1
[5]
  GI50: 2.82 µM
[5]; read-out: Log TGI (converted)
  TGI: 8.51 µM
[6]
  GI50: 2.82 µM
[6]; read-out: Log TGI (converted)
  TGI: 9.33 µM
[3]
  GI50: 2.19 µM
  TGI: 8.13 µM
[7]
  GI50: 2.04 µM
  TGI: 4.68 µM
[8]
  GI50: 2.57 µM
  TGI: 8.32 µM
[9]
  GI50: 1.86 µM
[10]
  GI50: 2.51 µM
[10]; read-out: Log TGI (converted)
  TGI: 6.17 µM
[11]
  GI50: 2.57 µM
[11]; read-out: Log TGI (converted)
  TGI: 7.41 µM
[12]
  GI50: 2.09 µM
[13]
  GI50: 3.02 µM
[13]; read-out: Log TGI (converted)
  TGI: 9.77 µM
[14]
  GI50: 2 µM
[14]; read-out: Log TGI (converted)
  TGI: 9.12 µM
[15]
  GI50: 2.45 µM
[16]
  GI50: 2.82 µM
[16]; read-out: Log TGI (converted)
  TGI: 7.41 µM
[17]
  GI50: 2.75 µM
[17]; read-out: Log TGI (converted)
  TGI: 8.91 µM
[18]
  GI50: 2.04 µM
  TGI: 8.13 µM
[19]
  GI50: 2.29 µM
[19]; read-out: Log TGI (converted)
  TGI: 7.76 µM

## COc1ccc(NC(=O)c2ccc(C(F)(F)F)nc2Nc2ccc(Cl)cc2C)cc1Cl
[20]
  GI50: 2.4 µM
[21]
  GI50: 1.55 µM
[21]; read-out: Log TGI (converted)
  TGI: 4.9 µM
[7]
  GI50: 2.4 µM
  TGI: 5.37 µM
[8]
  GI50: 1.7 µM
  TGI: 6.46 µM
[18]
  GI50: 1.66 µM
  TGI: 6.76 µM
[22]
  GI50: 2.09 µM
[22]; read-out: Log TGI (converted)
  TGI: 4.9 µM
[19]
  GI50: 2.4 µM
[23]
  GI50: 2.34 µM

## COc1ccc(N2CCN(C(=O)c3ccc(C(F)(F)F)nc3Nc3cc(Cl)ccc3C)CC2)cc1
[6]
  GI50: 0.955 µM
[3]
  GI50: 1.48 µM
  TGI: 7.94 µM
[1]
  GI50: 0.0513 µM
[24]
  GI50: 1.38 µM
[25]
  GI50: 1.7 µM

## Cc1ccc(Cl)cc1Nc1nc(C(F)(F)F)ccc1C(=O)N1CCN(c2cccc(Cl)c2)CC1
[8]
  GI50: 2.75 µM
